Experimental data reported in ChEMBL document CHEMBL1765023, “Acetyl analogs of combretastatin A-4: synthesis and biological studies” (Bioorg Med Chem, 2011).
pEC50, pIC50: −log10 of the molar value. Converted amounts (≈) assume the structure as drawn.

Assays:
CCRF-CEM = assay: Growth inhibition of human CCRF-CEM cells after 48 hrs by sulforhodamine B assay; assay type: functional
Method in brief: (§1)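 NCI 60 human cancer cell line screen run at the National Cancer Institute. Cells had 48 h continuous exposure, and proliferation was read by sulforhodamine B staining. GI50 (50% growth inhibition) was taken from dose–response curves.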

K562 = assay: Growth inhibition of human K562 cells after 48 hrs by sulforhodamine B assay; assay type: functional; details: K562, 48 h; method in brief: as §1
UACC-62 = assay: Growth inhibition of human UACC62 cells after 48 hrs by sulforhodamine B assay; assay type: functional; details: UACC-62, 48 h
Method in brief: (§2)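 Tested in the NCI 60 human cancer cell line panel. Cells were exposed continuously for 48 h and proliferation was read by sulforhodamine B staining. GI50 (concentration for 50% growth inhibition), TGI (total growth inhibition) and LC50 were taken from dose–response curves.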

Mus musculus [1] = assay: Toxicity in DBA2 mouse assessed as change in white blood count at 75 mg/kg, ip QD administered on alternate days for 17 days measured on day 23 relative to control; assay type: organism-based; parameters: dose 75 mg/kg, route intraperitoneal; details: in vivo, 408 h
Method in brief: (§3)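 Healthy female DBA2 mice, 5–7 weeks old, five per group, received 75 mg/kg ip on days 1, 5, 9, 13 and 17. Vehicle was PET (PEG400/ethanol/Tween 80, 6:3:1), 5% glucose and DMSO, with final ethanol 15% and DMSO 10%. Controls received 100 µL vehicle. Body weight was measured every other day. At sacrifice on day 23, blood counts (hematocrit, WBC, granulocytes, platelets) and liver, kidney and spleen appearance and weight were assessed.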

COLO 205 = assay: Growth inhibition of human COLO205 cells after 48 hrs by sulforhodamine B assay; assay type: functional; details: COLO 205, 48 h; method in brief: as §1
SR = assay: Growth inhibition of human SR cells after 48 hrs by sulforhodamine B assay; assay type: functional; method in brief: as §2
MOLT-4 = assay: Growth inhibition of human MOLT4 cells after 48 hrs by sulforhodamine B assay; assay type: functional; details: MOLT-4, 48 h; method in brief: as §1
Mus musculus [2] = assay: Toxicity in DBA2 mouse assessed as change in body weight at 75 mg/kg, ip QD administered on alternate days for 17 days measured on day 23 relative to control; assay type: organism-based; parameters: dose 75 mg/kg, route intraperitoneal; details: in vivo, 408 h; method in brief: as §3
KM12 = assay: Growth inhibition of human KM12 cells after 48 hrs by sulforhodamine B assay; assay type: functional; details: KM12, 48 h; method in brief: as §1
MDA-MB-468 = assay: Growth inhibition of human MDA-MB-468 cells after 48 hrs by sulforhodamine B assay; assay type: functional; details: MDA-MB-468, 48 h; method in brief: as §1
SK-MEL-2 = assay: Growth inhibition of human SK-MEL-2 cells after 48 hrs by sulforhodamine B assay; assay type: functional; details: SK-MEL-2, 48 h; method in brief: as §1
LOX IMVI = assay: Growth inhibition of human LOXIMVI cells after 48 hrs by sulforhodamine B assay; assay type: functional; method in brief: as §1
SK-MEL-28 = assay: Growth inhibition of human SK-MEL-28 cells after 48 hrs by sulforhodamine B assay; assay type: functional; details: SK-MEL-28, 48 h; method in brief: as §1
EKVX = assay: Growth inhibition of human EKVX cells after 48 hrs by sulforhodamine B assay; assay type: functional; method in brief: as §1
[3] = Growth inhibition of human NCI-ADR-RES cells after 48 hrs by sulforhodamine B assay; assay type: functional; method in brief: as §1
SK-MEL-5 = assay: Growth inhibition of human SK-MEL-5 cells after 48 hrs by sulforhodamine B assay; assay type: functional; details: SK-MEL-5, 48 h; method in brief: as §1
SW-620 = assay: Growth inhibition of human SW620 cells after 48 hrs by sulforhodamine B assay; assay type: functional; details: SW-620, 48 h; method in brief: as §2
IGROV-1 = assay: Growth inhibition of human IGROV1 cells after 48 hrs by sulforhodamine B assay; assay type: functional; details: IGROV-1, 48 h; method in brief: as §1
B16 = assay: Cytotoxicity against mouse B16 cells by MTT assay; assay type: functional, cell-based
[4] = Growth inhibition of human […] cells after 48 hrs by sulforhodamine B assay; assay type: functional; method in brief: as §1
SF-268 = assay: Growth inhibition of human SF268 cells after 48 hrs by sulforhodamine B assay; assay type: functional; details: SF-268, 48 h; method in brief: as §1
[5] = Induction of microtubule depolymerization in […] cells for 18 hrs by indirect immunofluorescence microscopic analysis; assay type: cell-based
Method in brief: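 Uses A-10 cells, a non-transformed line that arrests in interphase under microtubule-targeting agents. Cells were treated for 18 h and interphase microtubules were visualized by indirect immunofluorescence microscopy, with vehicle-treated controls. Depolymerization was screened at concentrations below 30 µM. For EC50, a range of concentrations was tested, and EC50 is the concentration causing 50% loss of cellular microtubules by microscopy.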

SNB-75 = assay: Growth inhibition of human SNB75 cells after 48 hrs by sulforhodamine B assay; assay type: functional; details: SNB-75, 48 h; method in brief: as §2
SK-OV-3 = assay: Growth inhibition of human SKOV3 cells after 48 hrs by sulforhodamine B assay; assay type: functional; details: SK-OV-3, 48 h; method in brief: as §2
NCI-H522 = assay: Growth inhibition of human NCI-H522 cells after 48 hrs by sulforhodamine B assay; assay type: functional; details: NCI-H522, 48 h; method in brief: as §1
[6] = Solubility of the compound in water by multiscreen solubility; assay type: physicochemical
Method in brief: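 Aqueous solubility was measured with a modified Multiscreen Solubility filter-plate protocol. The assay ceiling is 500 µM, and two independent experiments were run.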

TK-10 = assay: Growth inhibition of human TK10 cells after 48 hrs by sulforhodamine B assay; assay type: functional; details: TK-10, 48 h; method in brief: as §2
HT-29 = assay: Growth inhibition of human HT-29 cells after 48 hrs by sulforhodamine B assay; assay type: functional; details: HT-29, 48 h; method in brief: as §1
A498 = assay: Growth inhibition of human A498 cells after 48 hrs by sulforhodamine B assay; assay type: functional; details: A498, 48 h; method in brief: as §1
Mus musculus [7] = assay: Toxicity in DBA2 mouse assessed as change in color, weight and size in liver at 75 mg/kg, ip QD administered on alternate days for 17 days measured on day 23 relative to control; assay type: organism-based; parameters: dose 75 mg/kg, route intraperitoneal; details: in vivo, 408 h; method in brief: as §3
ACHN = assay: Growth inhibition of human ACHN cells after 48 hrs by sulforhodamine B assay; assay type: functional; method in brief: as §1
BT-549 = assay: Growth inhibition of human BT549 cells after 48 hrs by sulforhodamine B assay; assay type: functional; details: BT-549, 48 h; method in brief: as §1
T47D = assay: Growth inhibition of human T47D cells after 48 hrs by sulforhodamine B assay; assay type: functional; method in brief: as §2
HCT-15 = assay: Growth inhibition of human HCT15 cells after 48 hrs by sulforhodamine B assay; assay type: functional; details: HCT-15, 48 h; method in brief: as §1

COc1ccc(/C=C(/C(C)=O)c2cc(OC)c(OC)c(OC)c2)cc1O
GI50 (CCRF-CEM): 0.398 µM
TGI (CCRF-CEM; read-out: pTGI): > 100 µM
GI50 (K562): 0.0407 µM
TGI (K562; read-out: pTGI): > 100 µM
GI50 (UACC-62): 0.151 µM
TGI (UACC-62; read-out: pTGI): > 100 µM
Activity (Mus musculus [1]): Non-toxic
GI50 (COLO 205): 10.7 µM
TGI (COLO 205; read-out: pTGI (converted)): 37.2 µM
GI50 (SR): 0.0263 µM
TGI (SR; read-out: pTGI): > 100 µM
GI50 (MOLT-4): 0.316 µM
TGI (MOLT-4; read-out: pTGI): > 100 µM
Activity (Mus musculus [2]): Non-toxic
GI50 (KM12): 0.112 µM
TGI (KM12; read-out: pTGI (converted)): 1.95 µM
GI50 (MDA-MB-468): 0.17 µM
TGI (MDA-MB-468; read-out: pTGI (converted)): 0.55 µM
GI50 (SK-MEL-2): 0.513 µM
TGI (SK-MEL-2; read-out: pTGI): > 100 µM
GI50 (LOX IMVI): 0.417 µM
TGI (LOX IMVI; read-out: pTGI): > 100 µM
GI50 (SK-MEL-28): 100 µM
TGI (SK-MEL-28; read-out: pTGI): > 100 µM
GI50 (EKVX): 5.25 µM
TGI (EKVX; read-out: pTGI): > 100 µM
GI50 [3]: 0.11 µM
GI50 (SK-MEL-5): 0.132 µM
TGI (SK-MEL-5; read-out: pTGI (converted)): 3.09 µM
GI50 (SW-620): 0.0912 µM
TGI (SW-620; read-out: pTGI (converted)): 53.7 µM
GI50 (IGROV-1): 0.316 µM
TGI (IGROV-1; read-out: pTGI): > 100 µM
pIC50 (B16): 5.46
GI50 [4]: 0.661 µM
TGI ([4]; read-out: pTGI): > 100 µM
GI50 (SF-268): 0.363 µM
TGI (SF-268; read-out: pTGI (converted)): 16.6 µM
pEC50 [5]: 5.74
GI50 (SNB-75): 0.257 µM
TGI (SNB-75; read-out: pTGI): > 100 µM
GI50 (SK-OV-3): 0.417 µM
TGI (SK-OV-3; read-out: pTGI): > 100 µM
GI50 (NCI-H522): 0.135 µM
TGI (NCI-H522; read-out: pTGI (converted)): 0.537 µM
solubility [6]: 456 µM (≈ 163 µg/mL)
GI50 (TK-10): 18.2 µM
TGI (TK-10; read-out: pTGI): > 100 µM
GI50 (HT-29): 3.63 µM
TGI (HT-29; read-out: pTGI (converted)): 15.5 µM
GI50 (A498): 0.0676 µM
TGI (A498; read-out: pTGI (converted)): 0.55 µM
Activity (Mus musculus [7]): Non-toxic
GI50 (ACHN): 1.23 µM
TGI (ACHN; read-out: pTGI): > 100 µM
GI50 (BT-549): 0.427 µM
TGI (BT-549; read-out: pTGI (converted)): 14.1 µM
GI50 (T47D): 100 µM
TGI (T47D; read-out: pTGI): > 100 µM
GI50 (HCT-15): 0.398 µM
TGI (HCT-15; read-out: pTGI): > 100 µM
